ChEMBL document CHEMBL3526035, “Role of the intestinal peptide transporter PEPT1 in oseltamivir absorption: in vitro and in vivo studies” (Drug Metab Dispos, 2012)

What was measured:
[1] = AUC(0 to 24 hrs) in healthy human at 150 mg, po administered as single dose by HPLC-tandem mass spectrometry under fed conditions; format: ADME, organism-based; parameters: time < 24 hr, dose 150 mg, route oral; settings: plasma
How it was run: (§1)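 Open-label crossover in 18 healthy volunteers (9 male, 9 female, mean age 26). Each received marketed oseltamivir 150 mg orally, once fasted from midnight and once after a high-fat, high-calorie breakfast, with a 7-10 day washout. Plasma and urine collected over 0-72 h and analysed by HPLC-MS/MS. AUC and Cmax compared after log transformation.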

[2] = Tmax in adult fed Sprague-Dawley rat at 30 mg/kg, po administered as 125 mM aqueous Gly-Sar solution by HPLC-tandem mass spectrometry; format: ADME, organism-based; parameters: dose 30 mg/kg, route oral; settings: in vivo
How it was run: (§2)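 Cannulated adult male Sprague-Dawley rats with chow ad libitum, 3 per vehicle, were given oral 30 mg/kg (10 ml/kg). Plasma analysis was by HPLC-MS/MS, with Tmax taken graphically from concentration-time profiles.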

[3] = Cmax in healthy human at 150 mg, po administered as single dose by HPLC-tandem mass spectrometry under fed conditions; format: ADME, organism-based; parameters: dose 150 mg, route oral; settings: in vivo; how it was run: as §1
[4] = Drug uptake in CHOK1 cells expressing human PEPT1 at pH 6 by HPLC coupled with radiodetection analysis; format: ADME, cell-based, Cricetulus griseus; settings: chinese hamster, cho-k1, pH 6
How it was run: (§3)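 Accumulation of [14C]oseltamivir or its carboxylate in CHO-PEPT1 versus CHO-K1 cells. Conditions varied: KH buffer (with MES) or Hanks' balanced salt solution, pH 5 or 6 readjusted after substrate addition, 30 s to 15 min at 37°C. Uptake was quenched with ice-cold PBS-BSA, followed by Triton X-100 lysis, scintillation counting, and BCA protein normalization. HPLC-radiodetection checked ester stability.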

[5] = AUC(0 to infinity) in adult fasted Sprague-Dawley rat at 30 mg/kg, po administered as solution in bovine milk by HPLC-tandem mass spectrometry; format: ADME, organism-based; parameters: time infinity, dose 30 mg/kg, route oral; settings: in vivo
How it was run: (§4)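 Adult male Sprague-Dawley rats (243-283 g), jugular-cannulated, fasted from 6 h before dosing through the 6-h study. Given 30 mg/kg orally (free base) at 10 ml/kg, n=3/group. Blood sampled at 0.25-6 h into K2EDTA with dichlorvos esterase inhibitor. Plasma assayed by LC-MS/MS (0.1-500 μg/l). Noncompartmental analysis: linear-trapezoid AUC; infinity extrapolation via log-linear terminal λz.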

[6] = Drug uptake in CHOK1 cells at 5 to 100 uM after 10 mins by HPLC coupled with radiodetection analysis; format: ADME, cell-based, Cricetulus griseus; settings: chinese hamster, cho-k1, 10 min
[7] = AUC(0 to 24 hrs) in adult fed Sprague-Dawley rat at 30 mg/kg, po administered as 125 mM aqueous Gly-Sar solution by HPLC-tandem mass spectrometry; format: ADME, organism-based; parameters: time < 24 hr, dose 30 mg/kg, route oral; settings: plasma
How it was run: (§5)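 Sprague-Dawley males, 7-8 weeks, 243-283 g, jugular-cannulated, 3 days' recovery; fed (chow ad libitum). Single oral dose of 30 mg/kg (free base) at 10 ml/kg; 3 rats/group. Jugular blood taken at 0.25-24 h into K2EDTA with dichlorvos, kept on ice. Plasma analysed by validated LC-MS/MS (0.1-500 μg/l). Noncompartmental analysis; AUC by linear trapezoid, AUC0-∞ extrapolated using λz.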

[8] = AUC(0 to infinity) in healthy human at 150 mg, po administered as single dose by HPLC-tandem mass spectrometry under fed conditions; format: ADME, organism-based; parameters: dose 150 mg, time infinity, route oral; settings: plasma; how it was run: as §1
[9] = Drug uptake in CHOK1 cells at pH 6 by HPLC coupled with radiodetection analysis; format: ADME, cell-based, Cricetulus griseus; settings: chinese hamster, cho-k1, pH 6
[10] = AUC(0 to infinity) in adult fed Sprague-Dawley rat at 30 mg/kg, po administered as 125 mM aqueous Gly-Sar solution by HPLC-tandem mass spectrometry; format: ADME, organism-based; parameters: time infinity, dose 30 mg/kg, route oral; settings: plasma; how it was run: as §5
[11] = AUC(0 to infinity) in adult fasted Sprague-Dawley rat at 30 mg/kg, po administered as 125 mM aqueous Gly-Sar solution by HPLC-tandem mass spectrometry; format: ADME, organism-based; parameters: time infinity, dose 30 mg/kg, route oral; settings: plasma; how it was run: as §4
[12] = Cmax in adult fasted Sprague-Dawley rat at 30 mg/kg, po administered as water solution by HPLC-tandem mass spectrometry; format: ADME, organism-based; parameters: dose 30 mg/kg, route oral; settings: in vivo
How it was run: (§6)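 Adult cannulated Sprague-Dawley rats, fasted (from 6 h predose) or fed, dosed orally at 30 mg/kg (10 ml/kg), 3 per group. Serial jugular plasma with dichlorvos stabilisation, measured by LC-MS/MS. Cmax read graphically from the concentration-time profile.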

[13] = AUC(0 to 24 hrs) in adult fed Sprague-Dawley rat at 30 mg/kg, po administered as solution in bovine milk by HPLC-tandem mass spectrometry; format: ADME, organism-based; parameters: time < 24 hr, dose 30 mg/kg, route oral; settings: in vivo; how it was run: as §5
[14] = Drug excretion in healthy human urine assessed as unchanged drug level at 150 mg, po administered as single dose by HPLC-tandem mass spectrometry under fed conditions; format: ADME, organism-based; settings: read-out: Drug excretion; how it was run: as §1
[15] = Tmax in adult fed Sprague-Dawley rat at 30 mg/kg, po administered as solution in bovine milk by HPLC-tandem mass spectrometry; format: ADME, organism-based; parameters: dose 30 mg/kg, route oral; settings: in vivo; how it was run: as §2
[16] = Cmax in juvenile breast-fed Sprague-Dawley rat at 30 mg/kg, po administered as water solution by HPLC-tandem mass spectrometry; format: ADME, organism-based; parameters: dose 30 mg/kg, route oral; settings: in vivo
How it was run: (§7)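 7-day-old Sprague-Dawley pups (9.7-18.9 g, both sexes), 15 per group. Given 30 mg/kg by oral gavage (10 ml/kg); breast-fed pups stayed with dams, fasted pups were removed 8 h before dosing. Blood taken by cardiac puncture under isoflurane at 0.25, 0.5, 1, 2 and 5 h, n=3 per time point (composite design). Dichlorvos-treated plasma assayed by LC-MS/MS; AUC0-5h by noncompartmental analysis.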

[17] = AUC(0 to infinity) in adult fed Sprague-Dawley rat at 30 mg/kg, po administered as solution in bovine milk by HPLC-tandem mass spectrometry; format: ADME, organism-based; parameters: time infinity, dose 30 mg/kg, route oral; settings: in vivo; how it was run: as §5
[18] = Cmax in adult fasted Sprague-Dawley rat at 30 mg/kg, po administered as 125 mM aqueous Gly-Sar solution by HPLC-tandem mass spectrometry; format: ADME, organism-based; parameters: dose 30 mg/kg, route oral; settings: in vivo; how it was run: as §6
[19] = Cmax in juvenile fasted Sprague-Dawley rat at 30 mg/kg, po administered as 125 mM aqueous Gly-Sar solution by HPLC-tandem mass spectrometry; format: ADME, organism-based; parameters: dose 30 mg/kg, route oral; settings: in vivo; how it was run: as §7
[20] = Drug uptake in CHOK1 cells expressing human PEPT1 incubated for 30s to 15 mins by HPLC coupled with radiodetection analysis; format: ADME, cell-based, Cricetulus griseus; settings: chinese hamster, cho-k1, 0.25 h; how it was run: as §3
[21] = Tmax in juvenile breast-fed Sprague-Dawley rat at 30 mg/kg, po administered as water solution by HPLC-tandem mass spectrometry; format: ADME, organism-based; parameters: dose 30 mg/kg, route oral; settings: in vivo
How it was run: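 Seven-day-old Sprague-Dawley pups, males and females, 15 per group, were gavaged with 30 mg/kg (10 ml/kg). Breast-fed pups stayed with their dams; fasted pups were removed from 8 h predose through 5 h. Cardiac blood was drawn under isoflurane at 0.25, 0.5, 1, 2 and 5 h (composite, n=3/time point), with dichlorvos added. Plasma was analyzed by HPLC-MS/MS and Tmax read graphically.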

[22] = AUC(0 to infinity) in adult fasted Sprague-Dawley rat at 30 mg/kg, po administered as water solution by HPLC-tandem mass spectrometry; format: ADME, organism-based; parameters: time infinity, dose 30 mg/kg, route oral; settings: plasma; how it was run: as §4
[23] = Cmax in juvenile fasted Sprague-Dawley rat at 30 mg/kg, po administered as solution in bovine milk by HPLC-tandem mass spectrometry; format: ADME, organism-based; parameters: dose 30 mg/kg, route oral; settings: in vivo; how it was run: as §7
[24] = AUC(0 to 6 hrs) in adult fed Sprague-Dawley rat at 30 mg/kg, po administered as solution in bovine milk by HPLC-tandem mass spectrometry; format: ADME, organism-based; parameters: time < 6 hr, dose 30 mg/kg, route oral; settings: in vivo; how it was run: as §5
[25] = AUC(0 to 24 hrs) in healthy human at 150 mg, po administered as single dose by HPLC-tandem mass spectrometry under fasting conditions; format: ADME, organism-based; parameters: dose 150 mg, time < 24 hr, route oral; settings: plasma; how it was run: as §1

With CCC(CC)O[C@@H]1C=C(C(=O)O)C[C@H](N)[C@H]1NC(C)=O [OSELTAMIVIR CARBOXYLATE] the AUC(0-t) at 24 h [1] was 5060 ng·h/mL, the Tmax [2] was 85.2 min and the Cmax [3] was 441 ng/mL. For the same molecule, the Drug uptake [4] was “Active”, the AUC(0-inf) [5] was 6300 ng·h/mL and the Drug uptake [6] was “Active”. For the same molecule, the AUC(0-t) at 24 h [7] was 4860 ng·h/mL, the AUC(0-inf) [8] was 6070 ng·h/mL and the Drug uptake [9] was “Active”. It also gave an AUC(0-inf) [10] of 4870 ng·h/mL, an AUC(0-inf) [11] of 8860 ng·h/mL and a Cmax [12] of 2290 ng/mL. It also gave an AUC(0-t) at 24 h [13] of 6330 ng·h/mL, a dose excreted [14] of 55.5% and a Tmax [15] of 45 min. It also gave a Cmax [16] of 1500 ng/mL, an AUC(0-inf) [17] of 6340 ng·h/mL and a Cmax [18] of 2560 ng/mL. The Cmax [19] was 2710 ng/mL, the Drug uptake [20] was “Active” and the Tmax [21] was 300 min. The AUC(0-inf) [22] was 6140 ng·h/mL, the Cmax [23] was 2460 ng/mL and the AUC(0-t) at 6 h [24] was 4510 ng·h/mL. It also gave an AUC(0-t) at 24 h [25] of 5540 ng·h/mL.

For CCOC(=O)C1=C[C@@H](OC(CC)CC)[C@H](NC(C)=O)[C@@H](N)C1 [OSELTAMIVIR], the AUC(0-t) at 24 h [1] was 280 ng·h/mL, the Tmax [2] was 39.6 min and the Cmax [3] was 101 ng/mL. For the same molecule, the Drug uptake [4] was “Active”, the AUC(0-inf) [5] was 3060 ng·h/mL and the Drug uptake [6] was “Active”. The AUC(0-t) at 24 h [7] was 2830 ng·h/mL, the AUC(0-inf) [8] was 287 ng·h/mL and the Drug uptake [9] was “Active”. For the same molecule, the AUC(0-inf) [10] was 2840 ng·h/mL, the AUC(0-inf) [11] was 3810 ng·h/mL and the Cmax [12] was 1690 ng/mL. It also gave an AUC(0-t) at 24 h [13] of 2800 ng·h/mL, a dose excreted [14] of 4.32% and a Tmax [15] of 24.6 min. It also gave a Cmax [16] of 6140 ng/mL, an AUC(0-inf) [17] of 2810 ng·h/mL and a Cmax [18] of 2070 ng/mL. For the same molecule, the Cmax [19] was 10400 ng/mL, the Drug uptake [20] was “Active” and the Tmax [21] was 60 min. The AUC(0-inf) [22] was 2710 ng·h/mL, the Cmax [23] was 7990 ng/mL and the AUC(0-t) at 6 h [24] was 2510 ng·h/mL. It also gave an AUC(0-t) at 24 h [25] of 238 ng·h/mL.
